Measured values published in ChEMBL document CHEMBL1149277, “Antiestrogen binding site and estrogen receptor mediate uptake and distribution of 4-hydroxytamoxifen-targeted doxorubicin-formaldehyde conjugate in breast cancer cells” (J Med Chem, 2004).
pIC50: −log10 of the molar value. One block for each compound: values may come before it.

How the values were obtained:
[1] = Inhibition of DOX-TEG-TAM uptake in ER expressing Rtx6 cells; assay type: cell-based; settings: human
Outline: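 Rtx-6 cells in tamoxifen-free medium got 0.5 µM conjugate for 1 h with or without estradiol at various concentrations. Flow cytometry of anthracycline fluorescence: excitation 488 nm, emission 570–600 nm, 10000 cells. Mean fluorescence minus drug-free background.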

[2] = test system: MDA-MB-435; experiment: Inhibition of DOX-TEG-TAM uptake in MDA-MB-435 cells; assay type: cell-based; settings: human
Outline: (§1)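 Competition read by flow cytometry. MDA-MB-435 cells adhered overnight, then given 0.5 µM anthracycline for 1 h with or without tamoxifen at various concentrations (up to 10 µM). Cells trypsinized and kept cold in serum-free, phenol red-free RPMI. Excitation 488 nm, emission 570–600 nm, 10000 cells. Mean fluorescence with drug-free background subtracted.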

[3] = Growth inhibition of ER expressing Rtx6 cells after 4 hrs; assay type: functional; settings: Homo sapiens
[4] = test system: MCF7; experiment: Drug uptake in ER expressing MCF7 cells; assay type: ADME, cell-based; settings: human
Outline: (§2)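 Cells adhered overnight at 450000 per well, then were exposed to 0.5 µM drug for 1 h (uptake also at 20 and 40 min). They were trypsinized, washed cold, and held on ice in serum-free, phenol red-free RPMI. Flow cytometry: excitation 488 nm, emission 570–600 nm, 10000 cells, mean fluorescence minus drug-free background. Settings were fixed per cell line.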

[5] = test system: MCF7; experiment: Drug uptake in MCF7 cells at 500 nM for 1 hr relative to MDA-MB-435 cells; assay type: ADME, cell-based; settings: human, mcf7, 1 h, 0.5 µM; outline: as §2
[6] = molecular target: T1, Anti-estrogen binding site (AEBS) (Homo sapiens) (UniProt Q15125+Q9UBM7); experiment: Displacement of 0.05 nM [3H]tamoxifen from AEBS in MCF7 cell lysate relative to E/Z-4-hydroxytamoxifen; assay type: cell-free
Outline: (§3)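 AEBS source: MCF-7 cell lysate (sonicated, 12000g supernatant, diluted to 2.0 mg/mL protein, pH 7.4 lysis buffer with molybdate and protease inhibitors). [3H]tamoxifen at 5, 0.5 or 0.05 nM, with 1000 nM estradiol to saturate ER, plus cold competitor; 18 h at 4 °C. Dextran-coated charcoal strip, scintillation counting. Binding expressed relative to E/Z-4-OHT from reduction of bound tritium; competitors in duplicate.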

[7] = molecular target: T1, Anti-estrogen binding site (AEBS) (Homo sapiens); experiment: Displacement of 0.5 nM [3H]tamoxifen from AEBS in MCF7 cell lysate relative to E/Z-4-hydroxytamoxifen; assay type: cell-free; outline: as §3
[8] = molecular target: T1, Anti-estrogen binding site (AEBS) (Homo sapiens); experiment: Displacement of 5 nM [3H]tamoxifen from AEBS in MCF7 cell lysate relative to E/Z-4-hydroxytamoxifen; assay type: cell-free; outline: as §3
[9] = molecular target: T1, Anti-estrogen binding site (AEBS) (Homo sapiens); experiment: Binding affinity at AEBS; assay type: protein-complex assay; outline: as §3
[10] = Drug uptake in ER expressing Rtx6 cells at 500 nM; assay type: ADME, cell-based; settings: human, 0.5 µM; outline: as §2
[11] = test system: MDA-MB-231 (Homo sapiens); experiment: Drug uptake in MDA-MB-231 cells at 500 nM for 1 hr relative to MDA-MB-435 cells; settings: mda-mb-231, 1 h, 0.5 µM
[12] = Drug uptake in MCF7/Adr cells at 500 nM; assay type: ADME, cell-based; settings: human, nci/adr-res, 0.5 µM
Outline: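 MCF-7/Adr cells in log phase (RPMI 1640, 10% FBS), plated 450000 cells/well and adhered overnight; exposed to 0.5 μM drug (from 100× DMSO/1% AcOH stock) for 20, 40, 60 min. Cells were trypsinized, quenched and resuspended in cold serum-free, phenol red free RPMI, then held on ice. Flow cytometry: ex 488 nm, em 570–600 nm, 10000 cells; mean fluorescence minus drug-free background.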

[13] = test system: MDA-MB-435; experiment: Decrease in doxorubicin uptake in MDA-MB-435 cells at 10 uM after 1 hr relative to DOX-TEG-TAM; assay type: ADME, cell-based; parameters: scale not given: the % may be the effect or the level left; settings: human, mda-mb-435, 1 h; outline: as §1
[14] = test system: MDA-MB-435; experiment: Decrease in DOX-TEG-TAM uptake in MDA-MB-435 cells after 1 hr; assay type: ADME, cell-based; settings: human, mda-mb-435, 1 h; outline: as §1
[15] = test system: MDA-MB-435; experiment: Decrease DOX-TEG-TAM uptake in MDA-MB-435 cells at 10 uM after 1 hr relative to control; assay type: ADME, cell-based; parameters: scale not given: the % may be the effect or the level left; settings: human, mda-mb-435, 1 h; outline: as §1
[16] = test system: MDA-MB-435; experiment: Decrease doxorubicin-saliform uptake in MDA-MB-435 cells at 10 uM after 1 hr relative to DOX-TEG-TAM; assay type: ADME, cell-based; parameters: scale not given: the % may be the effect or the level left; settings: human, mda-mb-435, 1 h; outline: as §1

- Activity [1]: Dose-dependent effect
- Activity [2]: Not Active
SMILES: C[C@]12CC[C@@H]3c4ccc(O)cc4CC[C@H]3[C@@H]1CC[C@@H]2O [ESTRADIOL]

- Relative Fluorescent Unit [4]: 25
- Drug uptake [5]: 25%
- Activity [6]: 70%
- Activity [7]: 72%
- Activity [8]: 48%
- Activity [9]: 60%
- Relative Fluorescent Unit [10]: 14
- Drug uptake [11]: 25%
SMILES: CC/C(=C(/c1ccc(O)cc1)c1ccc(OCCN(C)CCOCCOCCO/N=C/c2ccc(O)c(C(=O)NCN[C@H]3C[C@H](O[C@H]4C[C@](O)(C(=O)CO)Cc5c(O)c6c(c(O)c54)C(=O)c4c(OC)cccc4C6=O)O[C@@H](C)[C@H]3O)c2)cc1)c1ccccc1
- pIC50 [3]: 7.17

- Relative Fluorescent Unit [4]: 16
- Relative Fluorescent Unit [12]: 1
SMILES: COc1cccc2c1C(=O)c1c(O)c3c(c(O)c1C2=O)C[C@@](O)(C(=O)CO)C[C@@H]3O[C@H]1C[C@H](NCNC(=O)c2ccccc2O)[C@H](O)[C@H](C)O1
- pIC50 [3]: 7.21

- Activity [13]: 8%
- Activity [14]: Dose-dependent effect
- Activity [15]: 47%
- Activity [16]: 6%
SMILES: CC/C(=C(\c1ccccc1)c1ccc(OCCN(C)C)cc1)c1ccccc1 [TAMOXIFEN]
